Our source for the level values is article PMC10499740 (Advances in Therapy, 2023).

The nature of this data set: Plasma triptorelin concentration. The data set is classed as in vivo, Chinese children. The note with it: human, im, 15 mg, SD. Summed up: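 Children with CPP (age-limited, ≥20 kg) received 15 mg of the test compound's pamoate salt (delivering 11.25 mg) by intramuscular injection into the upper outer buttock on day 1 and months 3, 6 and 9. Sparse plasma sampling was done pre-dose, 4 h post-injection on day 1, at month 3 (pre-dose) and at month 6. Concentrations were measured by validated LC-MS/MS and reported as means.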

`CC(C)C[C@H](NC(=O)[C@@H](Cc1c[nH]c2ccccc12)NC(=O)[C@H](Cc1ccc(O)cc1)NC(=O)[C@H](CO)NC(=O)[C@H](Cc1c[nH]c2ccccc12)NC(=O)[C@H](Cc1c[nH]cn1)NC(=O)[C@@H]1CCC(=O)N1)C(=O)N[C@@H](CCCNC(=N)N)C(=O)N1CCC[C@H]1C(=O)NCC(N)=O` [triptorelin] came in with a level at 4 h of 47.6 ± 23.9 ng/mL.
